The values that follow come from ChEMBL document CHEMBL4118192, “BET bromodomain ligands: Probing the WPF shelf to improve BRD4 bromodomain affinity and metabolic stability” (Bioorg Med Chem, 2018).

Series [1] concerns the target T1, Bromodomain-containing protein 4 (Homo sapiens, UniProt O60885). As to the kind of experiment: Inhibition of recombinant His6-tagged human BRD4 bromodomain 1 expressed in Escherichia coli BL21(DE3)-R3-pRARE2 cells preincubated for 30 mins followed by H4KAc4 peptide substrate addition measured after 30 mins by AlphaScreen assay.
Series [2] has as its target T1, Bromodomain-containing protein 4. Kind of series: Binding affinity to His6-tagged human BRD4 bromodomain 1 expressed in Escherichia coli BL21(DE3)-R3-pRARE2 cells by isothermal titration calorimetric method.
In series [3] the target is Bromodomain testis-specific protein (Homo sapiens) (UniProt Q58F21). As to the kind of experiment: Inhibition of human partial length BRDT bromodomain 1 (N21 to E137 residues) expressed in bacterial expression system assessed as residual activity at 1 uM by BROMOscan assay relative to control.
In series [4] the test system is A498. Kind of series: Growth inhibition of human A498 cells after 48 hrs by SRB assay. The series is classed as functional. Particulars: A498, 48 h. In a few lines:
(§1)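 In-house assay. Cells were seeded into 96-well plates at a density for exponential growth and treated with a concentration range for 48 h. They were then fixed in 10% (w/v) TCA and stained with sulforhodamine B. The 50% growth-inhibitory concentration relative to control cells was calculated as the mean of three repeats ± standard deviation.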

A short description of series [5]: Apparent half life in human liver microsomes at 3 uM. It counts as ADME, microsome. Particulars: read-out: t1/2(app).
The subject of series [6] is HT-29. As to the kind of experiment: Growth inhibition of human HT-29 cells after 48 hrs by SRB assay. The series is classed as functional. The conditions noted are these: HT-29, 48 h. The method, boiled down:
as §1

Series [7] addresses Bromodomain-containing protein 9 (Homo sapiens) (UniProt Q9H8M2). Kind of series: Inhibition of human partial length BRD9 (R130 to V259 residues) expressed in bacterial expression system assessed as residual activity at 1 uM by BROMOscan assay relative to control.
In series [8] the target is T1, Bromodomain-containing protein 4. Kind of series: Inhibition of human partial length BRD4 bromodomain 1 (N44 to E168 residues) expressed in bacterial expression system assessed as residual activity at 1 uM by BROMOscan assay relative to control.
Series [9] addresses CREB-binding protein (Homo sapiens) (UniProt Q92793). As to the kind of experiment: Inhibition of human partial length CREBBP (R1081 to G1197 residues) expressed in bacterial expression system assessed as residual activity at 1 uM by BROMOscan assay relative to control.
Series [10] has as its system MCF7. Kind of series: Growth inhibition of human MCF7 cells after 48 hrs by SRB assay. The series is classed as functional. Particulars: MCF7, 48 h. In a few lines:
as §1

The target in series [11] is Histone acetyltransferase KAT2B (Homo sapiens) (UniProt Q92831). As to the kind of experiment: Inhibition of human partial length PCAF (G715 to D831 residues) expressed in bacterial expression system assessed as residual activity at 1 uM by BROMOscan assay relative to control.
The target in series [12] is SWI/SNF-related matrix-associated actin-dependent regulator of chromatin subfamily A member 4 (Homo sapiens) (UniProt P51532). Kind of series: Inhibition of human partial length SMARCA4 (A1448 to S1575 residues) expressed in bacterial expression system assessed as residual activity at 1 uM by BROMOscan assay relative to control.
A short description of series [13]: Intrinsic clearance in human liver microsomes at 3 uM. The series is classed as ADME, microsome. The conditions noted are these: read-out: CLH.
In series [14] the target is Peregrin (Homo sapiens) (UniProt P55201). Kind of series: Inhibition of human partial length BRPF1 (E627 to G740 residues) expressed in bacterial expression system assessed as residual activity at 1 uM by BROMOscan assay relative to control.
Series [15] addresses Bromodomain-containing protein 3 (Homo sapiens) (UniProt Q15059). Kind of series: Inhibition of human partial length BRD3 bromodomain 1 (P24 to E144 residues) expressed in bacterial expression system assessed as residual activity at 1 uM by BROMOscan assay relative to control.
In series [16] the target is Bromodomain and WD repeat-containing protein 1 (Homo sapiens) (UniProt Q9NSI6). Kind of series: Inhibition of human partial length WDR9 bromodomain 2 (A1310 to E1430 residues) expressed in bacterial expression system assessed as residual activity at 1 uM by BROMOscan assay relative to control.
The target in series [17] is ATPase family AAA domain-containing protein 2B (Homo sapiens) (UniProt Q9ULI0). Kind of series: Inhibition of human partial length ATAD2B (Q955 to R1082 residues) expressed in bacterial expression system assessed as residual activity at 1 uM by BROMOscan assay relative to control.
The target in series [18] is T1, Bromodomain-containing protein 4. Kind of series: Inhibition of human partial length BRD4 bromodomain 2 (K333 to E460 residues) expressed in bacterial expression system assessed as residual activity at 1 uM by BROMOscan assay relative to control.
The target of series [19] is Bromodomain-containing protein 2 (Homo sapiens) (UniProt P25440). Kind of series: Inhibition of human partial length BRD2 bromodomain 1 (K71 to N194 residues) expressed in bacterial expression system assessed as residual activity at 1 uM by BROMOscan assay relative to control.

SMILES strings stand for the structures.

Chain of Histone acetyltransferase KAT2B (Homo sapiens) (Q92831 whole entry, looked up, the tested form may be a part): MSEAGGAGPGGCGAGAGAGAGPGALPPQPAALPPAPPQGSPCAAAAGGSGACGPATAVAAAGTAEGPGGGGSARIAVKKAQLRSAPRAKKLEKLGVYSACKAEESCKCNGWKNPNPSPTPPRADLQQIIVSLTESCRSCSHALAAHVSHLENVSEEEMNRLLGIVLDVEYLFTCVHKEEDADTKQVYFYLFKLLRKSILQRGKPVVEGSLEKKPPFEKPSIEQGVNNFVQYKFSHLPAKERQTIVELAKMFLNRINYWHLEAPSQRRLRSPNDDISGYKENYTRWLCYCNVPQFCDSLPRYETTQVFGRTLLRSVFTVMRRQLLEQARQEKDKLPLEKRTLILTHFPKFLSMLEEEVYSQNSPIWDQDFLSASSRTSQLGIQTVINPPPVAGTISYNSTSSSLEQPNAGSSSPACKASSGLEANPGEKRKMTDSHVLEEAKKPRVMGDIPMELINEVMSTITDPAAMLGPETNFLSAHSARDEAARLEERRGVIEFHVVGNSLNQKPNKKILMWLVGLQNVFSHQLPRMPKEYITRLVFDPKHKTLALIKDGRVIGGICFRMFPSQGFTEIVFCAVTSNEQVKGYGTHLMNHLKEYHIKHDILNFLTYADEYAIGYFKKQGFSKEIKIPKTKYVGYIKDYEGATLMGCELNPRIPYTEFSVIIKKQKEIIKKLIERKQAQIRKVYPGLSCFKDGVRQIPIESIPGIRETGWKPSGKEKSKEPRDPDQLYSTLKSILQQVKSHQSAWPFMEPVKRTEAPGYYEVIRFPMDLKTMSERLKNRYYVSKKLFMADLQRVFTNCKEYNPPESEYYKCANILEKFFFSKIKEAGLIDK
Chain of Bromodomain-containing protein 3 (Homo sapiens) (Q15059 2-726 limits assumed): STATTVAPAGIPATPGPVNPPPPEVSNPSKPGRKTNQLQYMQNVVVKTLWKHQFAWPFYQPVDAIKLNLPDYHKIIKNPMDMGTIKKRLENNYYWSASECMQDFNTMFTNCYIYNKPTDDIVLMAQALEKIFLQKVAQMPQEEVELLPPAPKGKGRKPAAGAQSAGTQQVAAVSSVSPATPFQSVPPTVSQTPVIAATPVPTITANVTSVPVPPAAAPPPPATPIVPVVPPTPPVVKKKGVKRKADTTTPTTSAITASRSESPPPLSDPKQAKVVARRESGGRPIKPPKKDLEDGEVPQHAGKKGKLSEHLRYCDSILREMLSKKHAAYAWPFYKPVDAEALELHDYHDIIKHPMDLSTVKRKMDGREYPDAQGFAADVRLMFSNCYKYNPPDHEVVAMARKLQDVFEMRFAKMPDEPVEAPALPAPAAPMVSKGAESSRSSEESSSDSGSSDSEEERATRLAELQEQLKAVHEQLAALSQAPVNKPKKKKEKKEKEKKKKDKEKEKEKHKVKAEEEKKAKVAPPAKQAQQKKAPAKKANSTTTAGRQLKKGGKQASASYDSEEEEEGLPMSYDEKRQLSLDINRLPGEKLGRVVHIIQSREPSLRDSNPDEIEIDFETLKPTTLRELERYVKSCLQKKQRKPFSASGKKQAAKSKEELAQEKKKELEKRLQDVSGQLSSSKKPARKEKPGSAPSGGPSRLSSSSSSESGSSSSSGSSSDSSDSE
Chain of ATPase family AAA domain-containing protein 2B (Homo sapiens) (Q9ULI0 whole entry, the tested form may be a part): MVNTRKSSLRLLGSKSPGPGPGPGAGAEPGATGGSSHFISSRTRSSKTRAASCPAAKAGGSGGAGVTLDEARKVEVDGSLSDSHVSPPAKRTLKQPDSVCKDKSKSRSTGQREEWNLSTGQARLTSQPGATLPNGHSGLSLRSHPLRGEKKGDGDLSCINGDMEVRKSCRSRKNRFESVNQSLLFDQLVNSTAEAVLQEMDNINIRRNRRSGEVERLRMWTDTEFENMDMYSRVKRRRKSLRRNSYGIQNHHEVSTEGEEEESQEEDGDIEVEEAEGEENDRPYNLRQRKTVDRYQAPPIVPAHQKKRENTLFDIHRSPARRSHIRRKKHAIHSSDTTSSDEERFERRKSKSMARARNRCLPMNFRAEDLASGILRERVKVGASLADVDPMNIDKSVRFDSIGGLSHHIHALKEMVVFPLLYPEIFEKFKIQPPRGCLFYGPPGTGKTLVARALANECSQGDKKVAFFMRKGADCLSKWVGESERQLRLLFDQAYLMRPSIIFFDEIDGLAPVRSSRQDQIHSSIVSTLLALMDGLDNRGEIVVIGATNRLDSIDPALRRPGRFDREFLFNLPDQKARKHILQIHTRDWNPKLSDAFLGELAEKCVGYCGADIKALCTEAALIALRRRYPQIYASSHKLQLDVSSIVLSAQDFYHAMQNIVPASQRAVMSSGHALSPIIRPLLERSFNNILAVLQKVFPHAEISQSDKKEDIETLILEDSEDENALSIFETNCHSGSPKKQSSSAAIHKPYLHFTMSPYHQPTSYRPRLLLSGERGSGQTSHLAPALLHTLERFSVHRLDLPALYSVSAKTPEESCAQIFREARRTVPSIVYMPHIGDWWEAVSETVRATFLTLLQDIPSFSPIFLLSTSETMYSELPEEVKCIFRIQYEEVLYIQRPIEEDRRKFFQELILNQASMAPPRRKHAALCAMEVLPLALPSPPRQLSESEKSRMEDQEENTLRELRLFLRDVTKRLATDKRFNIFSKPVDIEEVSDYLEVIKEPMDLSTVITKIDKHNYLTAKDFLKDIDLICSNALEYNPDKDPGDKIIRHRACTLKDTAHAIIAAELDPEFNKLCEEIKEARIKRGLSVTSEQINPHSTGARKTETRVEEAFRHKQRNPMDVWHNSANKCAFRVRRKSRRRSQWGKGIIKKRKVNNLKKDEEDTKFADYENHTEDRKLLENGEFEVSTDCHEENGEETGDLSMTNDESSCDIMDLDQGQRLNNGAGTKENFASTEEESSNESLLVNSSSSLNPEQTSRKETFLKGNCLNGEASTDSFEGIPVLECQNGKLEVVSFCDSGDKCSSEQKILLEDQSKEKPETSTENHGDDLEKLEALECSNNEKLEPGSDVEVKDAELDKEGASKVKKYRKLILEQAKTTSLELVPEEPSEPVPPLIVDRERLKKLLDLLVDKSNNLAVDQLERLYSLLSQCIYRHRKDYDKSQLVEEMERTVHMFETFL
Chain of SWI/SNF-related matrix-associated actin-dependent regulator of chromatin subfamily A member 4 (Homo sapiens) (P51532 whole entry, the tested form may be a part): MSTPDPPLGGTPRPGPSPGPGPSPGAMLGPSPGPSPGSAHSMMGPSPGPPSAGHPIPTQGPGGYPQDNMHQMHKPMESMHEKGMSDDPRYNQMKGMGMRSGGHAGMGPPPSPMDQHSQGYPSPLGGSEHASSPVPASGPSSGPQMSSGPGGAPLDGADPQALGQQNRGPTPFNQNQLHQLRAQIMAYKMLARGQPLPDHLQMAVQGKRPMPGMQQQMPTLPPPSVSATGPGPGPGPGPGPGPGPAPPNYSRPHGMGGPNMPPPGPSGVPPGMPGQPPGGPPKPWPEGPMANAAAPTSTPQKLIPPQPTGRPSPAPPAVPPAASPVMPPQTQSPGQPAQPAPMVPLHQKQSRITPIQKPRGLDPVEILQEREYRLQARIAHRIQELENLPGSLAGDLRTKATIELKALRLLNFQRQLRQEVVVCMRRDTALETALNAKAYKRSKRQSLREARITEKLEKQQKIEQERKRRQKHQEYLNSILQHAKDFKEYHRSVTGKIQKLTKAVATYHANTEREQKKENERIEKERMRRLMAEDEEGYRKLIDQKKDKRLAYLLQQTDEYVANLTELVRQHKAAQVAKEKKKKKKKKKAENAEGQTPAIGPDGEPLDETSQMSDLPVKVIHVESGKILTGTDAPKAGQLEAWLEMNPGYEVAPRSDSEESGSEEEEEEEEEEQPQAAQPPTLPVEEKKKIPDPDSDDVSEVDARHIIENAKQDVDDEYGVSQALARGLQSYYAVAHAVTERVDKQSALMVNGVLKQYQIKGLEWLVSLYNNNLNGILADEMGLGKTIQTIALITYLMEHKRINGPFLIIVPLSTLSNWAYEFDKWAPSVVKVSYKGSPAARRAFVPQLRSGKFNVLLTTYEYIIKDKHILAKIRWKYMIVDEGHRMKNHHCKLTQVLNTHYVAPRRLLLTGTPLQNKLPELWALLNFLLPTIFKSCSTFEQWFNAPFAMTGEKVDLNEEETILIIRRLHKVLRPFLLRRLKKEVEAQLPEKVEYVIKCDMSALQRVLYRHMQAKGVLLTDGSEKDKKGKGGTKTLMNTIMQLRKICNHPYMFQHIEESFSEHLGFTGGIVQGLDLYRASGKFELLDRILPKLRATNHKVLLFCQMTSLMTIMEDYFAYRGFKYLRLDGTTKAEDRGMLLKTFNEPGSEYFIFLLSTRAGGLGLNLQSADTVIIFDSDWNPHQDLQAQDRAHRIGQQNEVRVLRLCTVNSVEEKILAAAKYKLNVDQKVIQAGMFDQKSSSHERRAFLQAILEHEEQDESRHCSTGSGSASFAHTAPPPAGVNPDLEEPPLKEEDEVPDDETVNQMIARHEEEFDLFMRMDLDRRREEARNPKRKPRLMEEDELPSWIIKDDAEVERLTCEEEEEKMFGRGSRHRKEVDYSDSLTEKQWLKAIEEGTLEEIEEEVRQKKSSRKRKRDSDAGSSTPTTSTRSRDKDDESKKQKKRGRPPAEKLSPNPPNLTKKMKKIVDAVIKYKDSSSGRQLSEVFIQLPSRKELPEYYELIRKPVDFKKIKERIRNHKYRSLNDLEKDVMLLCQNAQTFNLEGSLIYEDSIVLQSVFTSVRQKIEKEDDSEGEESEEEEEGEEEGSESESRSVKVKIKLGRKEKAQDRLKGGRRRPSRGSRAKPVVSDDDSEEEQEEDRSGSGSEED

On to `Cc1noc(C)c1-c1cc(O)cc(C(O)c2ccc(Cl)cn2)c1` (stereo not given), for which the figures for the IC50 in series [1] (read-out: IC50) and in [1] (read-out: pIC50 (converted)) were 495 nM and 490 nM, respectively.

As to `Cc1noc(C)c1-c1cc(O)cc(C(O)c2ccc(Cl)cc2)c1` (stereo not given), the IC50 in series [1] (read-out: IC50) and in series [1] (read-out: pIC50 (converted)) was 631 nM in each case.

As for `Cc1noc(C)c1-c1cc(O)cc(C(O)c2cccnc2)c1` (stereo not given), the Kd in series [2] was determined as 247 nM. For the same compound, the Activity in series [3] stood at 11%; in series [7], 100%; in [8], 4.6%; in series [9], 29%; in series [11] it was 100%; in series [12], 100%. In addition, the Activity worked out at 100% in series [14]; 1.5% in [15]; 100% in [16]; 98% in [17]; 1.1% in series [18]; 1.8% in series [19]. In addition, the results for the 50% growth inhibitory concentration (GI50) in series [4], in [6] and in series [10] were 4880 nM, 4400 nM and 1400 nM, respectively. Also, in series [5], the half-life at 3 µM came out at 388 min. Also, the IC50 in series [1] (read-out: IC50) and in series [1] (read-out: pIC50 (converted)) was 166 nM in each case. In series [13], the microsomal CLint at 3 µM turned out to be 3.57 µL/min/mg.

`COc1ccc(C(O)c2cc(O)cc(-c3c(C)noc3C)c2)cc1` (stereo not given): the IC50 in [1] (read-out: IC50) was 585 nM; in series [1] (read-out: pIC50 (converted)) it was 589 nM.

For the compound `Cc1noc(C)c1-c1cc(O)cc(Cc2ccccc2)c1`, the IC50 in series [1] (read-out: IC50) and in [1] (read-out: pIC50 (converted)) was 1100 nM throughout.

On to `Cc1noc(C)c1-c1cc(O)cc(C(=O)N2CCNCC2)c1`, for which the IC50 in series [1] (read-out: IC50) was 722 nM; in [1] (read-out: pIC50 (converted)), 724 nM.

For the compound `Cc1noc(C)c1-c1cc(O)cc(C(O)c2ccc(Cl)c(Cl)c2)c1` (stereo not given), the results for the IC50 in [1] (read-out: IC50) and in series [1] (read-out: pIC50 (converted)) were 945 nM and 955 nM, respectively.

Take `COc1cccc(C(O)c2cc(O)cc(-c3c(C)noc3C)c2)c1` (stereo not given): the results for the IC50 in [1] (read-out: IC50) and in series [1] (read-out: pIC50 (converted)) were 478 nM and 479 nM, respectively.

As for `Cc1noc(C)c1-c1cc(O)cc(C(O)c2ccncc2)c1` (stereo not given), the IC50 in [1] (read-out: IC50) is 303 nM; in series [1] (read-out: pIC50 (converted)) it was 302 nM.

For the compound `Cc1noc(C)c1-c1cc(O)cc(C(O)c2ccccc2F)c1` (stereo not given), the figures for the IC50 in [1] (read-out: IC50) and in series [1] (read-out: pIC50 (converted)) were 1420 nM and 1410 nM, respectively.

Take `Cc1noc(C)c1-c1cc(O)cc(CN2CCCC2)c1`: the results for the IC50 in series [1] (read-out: IC50) and in series [1] (read-out: pIC50 (converted)) were 3270 nM and 3240 nM, respectively.

As for `Cc1noc(C)c1-c1cc(O)cc(CN2CCOCC2)c1`, the results for the IC50 in series [1] (read-out: IC50) and in series [1] (read-out: pIC50 (converted)) were 956 nM and 955 nM, respectively.

With `COc1ccccc1C(O)c1cc(O)cc(-c2c(C)noc2C)c1` (stereo not given), the IC50 in series [1] (read-out: IC50) was 270 nM; in series [1] (read-out: pIC50 (converted)), 269 nM.

Regarding `Cc1noc(C)c1-c1cc(O)cc(CN2CCCCC2)c1`, the IC50 in [1] (read-out: IC50) was 4280 nM; in series [1] (read-out: pIC50 (converted)), 4270 nM.

`Cc1noc(C)c1-c1cc(O)cc(C(O)C2CC2)c1` (stereo not given): the IC50 in [1] (read-out: IC50) is 377 nM; in [1] (read-out: pIC50 (converted)), 380 nM.

As to `Cc1noc(C)c1-c1cc(O)cc(C(O)c2cccc(F)c2)c1` (stereo not given), the IC50 in [1] (read-out: IC50) was 793 nM; in series [1] (read-out: pIC50 (converted)), 794 nM.

In the case of `Cc1noc(C)c1-c1cc(O)cc(CNCc2ccccc2)c1`, the IC50 in [1] (read-out: IC50) was 2250 nM; in series [1] (read-out: pIC50 (converted)) it was 2240 nM.

On to `Cc1noc(C)c1-c1cc(O)cc(CN2CCN(C)CC2)c1`, for which the IC50 in [1] (read-out: IC50) and in [1] (read-out: pIC50 (converted)) was 1230 nM throughout.

Regarding `Cc1noc(C)c1-c1cc(O)cc(C(O)c2ccc(F)cc2)c1` (stereo not given), the IC50 was 842 nM in [1] (read-out: IC50) and 851 nM in series [1] (read-out: pIC50 (converted)).

As for `Cc1noc(C)c1-c1cc(O)cc(C(O)c2ccccn2)c1` (stereo not given), the IC50 in [1] (read-out: IC50) and in series [1] (read-out: pIC50 (converted)) was 4680 nM in each case.

With `Cc1noc(C)c1-c1cc(O)cc(CN2CCC(F)(F)CC2)c1`, the half-life at 3 µM in [5] was 27 min. The IC50 in [1] (read-out: IC50) was 235 nM; in series [1] (read-out: pIC50 (converted)), 234 nM. In addition, the microsomal CLint at 3 µM in series [13] is 51.4 µL/min/mg.

Turning to `Cc1noc(C)c1-c1cc(O)cc(C(=O)N2CCOCC2)c1`, the IC50 in series [1] (read-out: IC50) and in series [1] (read-out: pIC50 (converted)) was 3800 nM each time.

`Cc1ccc(C(O)c2cc(O)cc(-c3c(C)noc3C)c2)cc1` (stereo not given): the IC50 was 296 nM in [1] (read-out: IC50) and 295 nM in series [1] (read-out: pIC50 (converted)).

With `COc1ccc2c(c1)[C@]13CCCC[C@@H]1[C@H](C2)N(C)CC3` [DEXTROMETHORPHAN], the half-life at 3 µM in series [5] was determined as 54.5 min. In addition, the microsomal CLint at 3 µM in series [13] worked out at 25.4 µL/min/mg.

Take `Cc1noc(C)c1-c1cc(O)cc(C(O)C2CCCCC2)c1` (stereo not given): the IC50 in series [1] (read-out: IC50) and in series [1] (read-out: pIC50 (converted)) was 166 nM each time.
